Values after ≈ are worked out from the molar mass of the structure shown. Active and inactive are the calls of the source. The rule behind the calls is not given here.
Columns and labels:
Rattus norvegicus [1] = species: Rattus norvegicus; test: Percent viability of rat hippocampal neurons exposed to hydrogen peroxide (50 uM) in the presence of the test agent (5 uM); assay type: functional
Summary of the method: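 Primary rat hippocampal neuron cultures were given test agent (5 μM) and exposed for 15 min to H2O2 (50 μM). Survival was scored by vital dye staining 18 h later. n = 3 cultures prepared on different days, mean ± SD.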

Rattus norvegicus [2] = test: Hypotensive effect in anesthetized normotensive rat expressed as effective dose; No effect; assay type: functional, organism-based
Oryctolagus cuniculus = species: Oryctolagus cuniculus; test: Inhibition of iron-dependent peroxidation of rabbit vesicular membrane lipids (minimum test concentration that gave greater than 50% inhibition).; assay type: functional
Summary of the method: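 Lipids from rabbit brain vesicular membranes were peroxidized in an iron-dependent system. Value is the minimum tested concentration giving ≥50% inhibition (μM), n = 3.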

[3] = Percent inhibition of 2,2'-azobis(2-amidinopropane)dihydrochloride induced decay of (R)-phycoerythrin fluorescence emission; assay type: functional; design: concentration or dose not given beside the values; conditions: dose or concentration not given here
Summary of the method: (§1)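 R-PE (4.5 × 10⁻⁸ M stock) was mixed with test agent (3 μM stock; 1 μM final) in 75 mM phosphate buffer pH 7.0 and equilibrated 5 min at 37 °C. AAPH (12 mM stock, freshly made) was then added. Fluorescence (ex 544, em 590 nm) was read every 5 min for 25 min and normalized to 0 min. Percent inhibition at 15 min = (sample − AAPH)/(control − AAPH) × 100, n = 4.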

[4] = percent inhibition of 2,2'-azobis(2-amidinopropane)dihydrochloride induced decay of (R)-phycoerythrin fluorescence emission; assay type: functional; design: concentration or dose not given beside the values; conditions: dose or concentration not given here; summary of the method: as §1
Rattus norvegicus [5] = test: Hypotensive effect in anesthetized normotensive rat expressed as effective dose; assay type: functional
Rattus norvegicus [6] = test: Hypotensive effect in anesthetized normotensive rat expressed as effective dose; Study; assay type: functional, organism-based
Rattus norvegicus [7] = test: Hypotensive effect in up to 0.1 mg/kg, slight pressor response (~16-17%) at 1 mg/kg; assay type: functional, organism-based

Row | MIC (Oryctolagus cuniculus) [µM] | Structure (SMILES) | Cell viability (Rattus norvegicus [1]) [%] | ED20 (Rattus norvegicus [2]) | inhibition [3] [%] | inhibition [4] [%] | ED20 (Rattus norvegicus [5]) [mg/kg] | ED20 (Rattus norvegicus [6]) | ED20 (Rattus norvegicus [7])
1 | > 100 | COc1cc(CN(C)C)cc(OC)c1O.Cl | 5.2 | inactive | 69 |  |  |  | 
2 | 1 | CCCCCCCOc1cc(CN(C)C)cc(OCCCCCCC)c1O.Cl | 75.7 |  |  | 7.2 |  |  | 
3 | > 100 | CCCCCNCc1cc(OC)c(O)c(OC)c1.Cl | 29 | inactive | 61.6 |  |  |  | 
4 | 3 (≈ 0.637 µg/mL) | CCCOC(=O)c1cc(O)c(O)c(O)c1 [PROPYL GALLATE] |  |  |  | 40 |  |  | 
5 | 100 | CCCCCCNCc1cc(OC)c(O)c(OC)c1.Cl | 42.6 | inactive | 65.2 |  |  |  | 
6 | 2.3 | CCCCCCCOc1cc(CN(C)C)cc(OC)c1O.Cl | 44 |  |  | 62.5 | > 1 |  | 
7 | > 100 | CCCCN(CCCC)Cc1cc(OC)c(O)c(OC)c1.Cl | 26.4 | inactive | 66.6 |  |  |  | 
8 | > 100 | CC(C)Oc1cc(CN(C)C)cc(OC(C)C)c1O.Cl | 35.8 | inactive | 69.3 |  |  |  | 
9 | > 100 | CC(C)Oc1cc(CN2CCN(CCO)CC2)cc(OC(C)C)c1O.Cl.Cl | 45.3 | inactive | 71.6 |  |  |  | 
10 | 30 | CCCCCNCc1cc(OC(C)C)c(O)c(OC(C)C)c1.Cl | 42.8 |  |  |  | > 1 |  | 
11 | 2.3 | CCCCCOc1cc(CN(C)C)cc(OCCCCC)c1O.Cl | 51.2 |  | 44.9 |  |  | Study | 
12 | > 100 | CCCCNCc1cc(OC)c(O)c(OC)c1.Cl | 17.1 | inactive | 62.4 |  |  |  | 
13 | > 100 | CCCN(CCC)Cc1cc(OC)c(O)c(OC)c1.Cl | 5.4 | inactive | 63.7 |  |  |  | 
14 | 30 | CCCCCCCOc1c(O)cc(CN2CCN(CCO)CC2)cc1O.Cl.Cl | 50.3 |  |  | 60.3 |  |  | 
15 | 10 | CCCCCCCNCc1cc(OC(C)C)c(O)c(OC(C)C)c1.Cl | 43.5 |  |  |  | > 1 |  | 
16 | 30 | CCCCCCCOc1c(O)cc(CN(C)C)cc1O.Cl | 47 |  |  | 43.8 |  |  | 

Row | MIC (Oryctolagus cuniculus) [µM] | Structure (SMILES) | Cell viability (Rattus norvegicus [1]) [%] | ED20 (Rattus norvegicus [2]) | inhibition [3] [%] | inhibition [4] [%] | ED20 (Rattus norvegicus [5]) [mg/kg] | ED20 (Rattus norvegicus [6]) | ED20 (Rattus norvegicus [7])
17 | > 100 | CCN(CC)Cc1cc(OC)c(O)c(OC)c1.Cl | 3.7 | inactive | 66.7 |  |  |  | 
18 | 10 | CN(C)Cc1cc(OC2CCCC2)c(O)c(OC2CCCC2)c1.Cl | 28.9 |  | 74.3 |  |  | Study | 
19 | 2.3 | CCCCCCCOc1cc(CN2CCN(CCO)CC2)cc(OC)c1O.Cl.Cl | 63 |  |  | 64.4 | > 1 |  | 
20 | > 100 | CNCc1cc(OC)c(O)c(OC)c1.Cl | 7.5 | inactive | 75.8 |  |  |  | 
21 | > 100 | CCNCc1cc(OC)c(O)c(OC)c1.Cl | 3.1 | inactive | 71.8 |  |  |  | 
22 | > 100 | CCCNCc1cc(OC)c(O)c(OC)c1.Cl | 13.3 | inactive | 80.1 |  |  |  | 
23 | 30 | CCCCCN(CCCCC)Cc1cc(OC)c(O)c(OC)c1.Cl | 35.5 |  | 50.6 |  | > 1 |  | 
24 | 100 | CCOc1cc(CN(C)C)cc(OCC)c1O.Cl | 14.7 | inactive | 71.6 |  |  |  | 
25 | 30 | CCCOc1cc(CN(C)C)cc(OCCC)c1O.Cl | 31.3 |  | 91.8 |  | 1 |  | 
26 | 10 | CCCCOc1cc(CN(C)C)cc(OCCCC)c1O.Cl | 35.8 |  | 73.3 |  | 1 |  | 
27 | 30 | CCCCCCCNCc1cc(OC)c(O)c(OC)c1.Cl | 48.3 |  |  | 63.5 |  |  | 
28 | 1 | CCCCCCOc1cc(CN(C)C)cc(OCCCCCC)c1O.Cl | 73.1 |  |  | 17.6 | 0.36 |  | 
29 | 30 | COc1cc(CN(CC(C)C)CC(C)C)cc(OC)c1O.Cl | 28.7 | inactive | 63.7 |  |  |  | 
30 | 10 | CCC(CC)Oc1cc(CN(C)C)cc(OC(CC)CC)c1O.Cl | 15.2 |  | 66.8 |  | 0.42 |  | 
31 | 10 | CCCCCCCCNCc1cc(OC)c(O)c(OC)c1.Cl | 59.8 |  |  | 60.9 |  |  | Pressor
32 | 5.3 | CCCCCCCCCNCc1cc(OC)c(O)c(OC)c1.Cl | 47.1 |  |  | 52.9 |  |  | Pressor

— ChEMBL document CHEMBL1126657, “Benzylamine antioxidants: relationship between structure, peroxyl radical scavenging, lipid peroxidation inhibition, and cytoprotection” (1993)
